Calls of active or inactive are those of the source. The rule behind the calls is not given here.
Experiments:
[1] = Volume of distribution at steady state in Wistar han rat at 2 mg/kg, po and 1 mg/kg, iv; assay type: ADME, organism-based; details: in vivo, read-out: Vdss
Summary of the method: (§1)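 Wistar Han rats. IV dose 1 mg/kg in DMSO/PEG200/water (10:60:30), n=2. Oral dose 2 mg/kg in imwitor/tween (1:1) by gavage, n=3. Values are averages. Derived: F%, plasma clearance, Vdss, terminal half-life and oral AUC normalized to dose.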

[2] = Terminal half life in Wistar han rat at 2 mg/kg, po and 1 mg/kg, iv; assay type: ADME, organism-based; details: in vivo, read-out: beta t1/2 (converted); summary of the method: as §1
Progesterone receptor = molecular target: T1, Progesterone receptor (Homo sapiens, UniProt P06401); experiment: Antagonist activity at human progesterone receptor beta expressed in human U2OS cells assessed as inhibition of D(-)-norgestrel-induced protein interaction with steroid receptor co-activator peptide after overnight incubation by beta-galactosidase reporter gene assay; assay type: cell-based
T1 sequence (P06401 whole entry): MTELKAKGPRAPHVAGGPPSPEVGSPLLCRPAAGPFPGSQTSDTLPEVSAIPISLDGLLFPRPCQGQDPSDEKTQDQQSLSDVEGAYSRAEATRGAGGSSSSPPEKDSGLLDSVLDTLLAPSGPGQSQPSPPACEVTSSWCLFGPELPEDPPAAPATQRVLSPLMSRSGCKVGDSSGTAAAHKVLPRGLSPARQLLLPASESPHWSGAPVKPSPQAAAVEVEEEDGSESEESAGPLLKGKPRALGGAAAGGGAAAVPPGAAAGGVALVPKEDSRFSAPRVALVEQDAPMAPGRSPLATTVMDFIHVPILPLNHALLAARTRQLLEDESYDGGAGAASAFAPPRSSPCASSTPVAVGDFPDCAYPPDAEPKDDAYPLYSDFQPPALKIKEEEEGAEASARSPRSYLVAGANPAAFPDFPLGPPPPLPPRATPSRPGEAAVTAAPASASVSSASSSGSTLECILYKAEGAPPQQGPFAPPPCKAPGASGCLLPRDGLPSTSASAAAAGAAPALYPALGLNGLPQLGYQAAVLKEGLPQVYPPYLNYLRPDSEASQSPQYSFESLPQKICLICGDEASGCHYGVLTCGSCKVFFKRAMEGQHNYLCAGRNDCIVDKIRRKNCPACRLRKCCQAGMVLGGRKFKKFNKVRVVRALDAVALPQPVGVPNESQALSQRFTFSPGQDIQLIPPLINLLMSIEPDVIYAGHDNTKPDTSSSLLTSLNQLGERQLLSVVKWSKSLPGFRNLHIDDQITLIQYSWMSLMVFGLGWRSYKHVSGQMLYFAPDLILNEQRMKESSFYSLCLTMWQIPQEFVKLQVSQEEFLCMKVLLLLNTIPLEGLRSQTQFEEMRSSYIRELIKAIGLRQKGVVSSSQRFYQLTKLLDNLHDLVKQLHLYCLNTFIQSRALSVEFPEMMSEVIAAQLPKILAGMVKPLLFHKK

[3] = Oral bioavailability in Wistar han rat at 2 mg/kg; assay type: ADME, organism-based; details: in vivo; summary of the method: as §1
Glucocorticoid receptor = molecular target: T2, Glucocorticoid receptor (Homo sapiens, UniProt P04150); experiment: Antagonist activity at human glucocorticoid receptor expressed in CHOK1 cells assessed as inhibition of dexamethasone-induced protein interaction with steroid receptor co-activator peptide after overnight incubation by beta-galactosidase reporter gene assay; assay type: cell-based, CHO-K1
T2 sequence (P04150 whole entry): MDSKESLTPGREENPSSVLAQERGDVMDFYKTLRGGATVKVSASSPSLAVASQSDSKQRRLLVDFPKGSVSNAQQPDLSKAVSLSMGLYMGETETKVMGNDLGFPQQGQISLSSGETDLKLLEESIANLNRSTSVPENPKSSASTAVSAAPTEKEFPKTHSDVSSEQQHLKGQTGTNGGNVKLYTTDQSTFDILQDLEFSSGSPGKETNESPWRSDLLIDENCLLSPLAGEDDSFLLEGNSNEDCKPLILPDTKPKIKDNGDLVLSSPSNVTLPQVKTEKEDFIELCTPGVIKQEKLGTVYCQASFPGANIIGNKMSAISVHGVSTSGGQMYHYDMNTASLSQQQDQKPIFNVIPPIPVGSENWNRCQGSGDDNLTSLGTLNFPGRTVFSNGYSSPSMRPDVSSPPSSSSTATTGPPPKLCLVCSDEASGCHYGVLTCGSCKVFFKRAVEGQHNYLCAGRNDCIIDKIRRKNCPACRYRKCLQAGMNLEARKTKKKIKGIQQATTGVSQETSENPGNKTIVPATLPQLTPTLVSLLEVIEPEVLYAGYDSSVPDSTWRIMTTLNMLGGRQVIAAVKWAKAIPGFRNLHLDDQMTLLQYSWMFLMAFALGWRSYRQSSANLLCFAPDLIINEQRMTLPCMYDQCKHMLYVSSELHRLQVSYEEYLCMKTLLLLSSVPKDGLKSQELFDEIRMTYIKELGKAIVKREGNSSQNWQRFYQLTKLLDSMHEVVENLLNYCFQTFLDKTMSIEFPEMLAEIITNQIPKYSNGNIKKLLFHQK

[4] = Metabolic stability in rat liver microsomes assessed as compound remaining at 1 uM after 0.5 hrs; assay type: ADME; details: read-out: Stability
[5] = molecular target: T3, Progesterone receptor (Homo sapiens) (UniProt P06401); experiment: Agonist activity at human progesterone receptor beta by cell-based assay
T3 sequence (whole entry): T1 sequence (P06401 whole entry)

[6] = Fraction unbound in 10% rat plasma; assay type: ADME, cell-free; details: 10% plasma
Summary of the method: (§2)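 Free fraction measured in the presence of 10% plasma (human or rat), taken as correlating with the free fraction in whole plasma.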

[7] = Fraction unbound in 10% human plasma; assay type: ADME, cell-free; details: 10% plasma; summary of the method: as §2
Estrogen receptor = molecular target: T4, Estrogen receptor (Homo sapiens, UniProt P03372); experiment: Antagonist activity at human estrogen receptor alpha expressed in CHOK1 cells assessed as inhibition of beta-estradiol-induced protein interaction with steroid receptor co-activator peptide after overnight incubation by beta-galactosidase reporter gene assay; assay type: cell-based, CHO-K1
T4 sequence (P03372 whole entry): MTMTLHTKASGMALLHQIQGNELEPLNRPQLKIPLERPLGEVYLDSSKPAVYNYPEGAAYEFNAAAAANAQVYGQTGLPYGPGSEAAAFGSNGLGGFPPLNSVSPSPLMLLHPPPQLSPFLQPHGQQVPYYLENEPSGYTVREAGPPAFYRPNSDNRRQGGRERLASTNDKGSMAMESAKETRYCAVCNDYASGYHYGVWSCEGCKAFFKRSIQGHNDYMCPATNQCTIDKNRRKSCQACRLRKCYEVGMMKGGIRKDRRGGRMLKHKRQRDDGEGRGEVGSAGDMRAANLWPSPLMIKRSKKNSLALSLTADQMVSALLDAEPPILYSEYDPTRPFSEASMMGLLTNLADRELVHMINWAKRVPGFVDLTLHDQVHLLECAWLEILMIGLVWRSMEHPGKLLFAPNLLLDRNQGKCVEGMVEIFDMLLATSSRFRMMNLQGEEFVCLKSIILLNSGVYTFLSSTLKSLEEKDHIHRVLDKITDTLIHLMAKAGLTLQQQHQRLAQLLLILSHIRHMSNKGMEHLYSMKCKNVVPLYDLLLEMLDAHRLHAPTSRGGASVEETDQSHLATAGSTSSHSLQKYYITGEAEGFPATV

[8] = Plasma clearance in Wistar han rat at 2 mg/kg, po and 1 mg/kg, iv; assay type: ADME, organism-based; summary of the method: as §1
Rattus norvegicus = experiment: Dose normalized AUC in Wistar han rat at 2 mg/kg, po; assay type: ADME, organism-based; details: in vivo; summary of the method: as §1

Row | Structure (SMILES) | Vd [1] [L/kg] | half-life [2] [h] | IC50 (Progesterone receptor) [µM] | bioavailability [3] [%] | IC50 (Glucocorticoid receptor) [µM] | remaining at 0.5 h, 1 µM [4] [%] | Activity [5] | fraction unbound [6] | fraction unbound [7] | IC50 (Estrogen receptor) [µM] | clearance [8] [mL/min/kg] | AUC/dose (Rattus norvegicus) [µM·kg·h/mg]
1 | C[C@H](c1ccc(F)cc1)N1C(=O)O[C@](Cc2ccccc2)(c2nc3c(NS(C)(=O)=O)cccc3[nH]2)C1=O | 3.2 | 1.2 | 8.2 | 15 | 17 | 44 | inactive | 0.064 | 0.058 | > 20 | 55 | 0.085
2 | C[C@H](c1ccc(F)cc1)N1C(=O)O[C@](Cc2ccccc2)(c2nc3cc(C(F)(F)F)ccc3[nH]2)C1=O | 3.4 | 1.7 | 3.2 | 36 | 3.4 | 41 | inactive | 0.007 | 0.002 | 3 | 33 | 0.33
3 | C[C@H](c1ccc(F)cc1)N1C(=O)O[C@](Cc2ccccc2)(c2nc3cc(Cl)ccc3[nH]2)C1=O | 4.6 | 1.5 | 2.4 | 15 | 3.8 | 14 | inactive | 0.01 | 0.002 | 3.3 | 47 | 0.11
4 | C[C@H](c1ccc(F)cc1)N1C(=O)O[C@](Cc2ccccc2)(c2nc3cc(N4CCOCC4)ccc3[nH]2)C1=O | 2.3 | 0.69 | 1.9 | 44 | 4.9 | 92 | inactive | 0.065 | 0.093 | 6.1 | 67 | 0.07
5 | C[C@H](c1ccc(F)cc1)N1C(=O)O[C@](Cc2ccccc2)(c2nc3cc(NS(C)(=O)=O)ccc3[nH]2)C1=O | 1.8 | 1.6 | 4.9 | 6 | > 20 | 80 | inactive | 0.064 | 0.034 | 17 | 32 | 0.067
6 | C[C@H](c1ccc(F)cc1)N1C(=O)O[C@](Cc2ccccc2)(c2nc3cc(-c4cccnc4)ccc3[nH]2)C1=O | 5 | 0.94 | 2.9 | 11 | 3.1 | 45 | inactive | 0.008 | 0.002 | 7.9 | 80 | 0.046
7 | C[C@H](c1ccc(F)cc1)N1C(=O)O[C@](Cc2ccccc2)(c2nc3cc(-c4cc[nH]n4)ccc3[nH]2)C1=O | 1.6 | 1.8 | 2.9 | 27 | 3 | 62 | inactive | 0.017 | 0.04 | 6.3 | 19 | 0.49
8 | Cc1nocc1-c1ccc2[nH]c([C@@]3(Cc4ccccc4)OC(=O)N([C@H](C)c4ccc(F)cc4)C3=O)nc2c1 | 1.9 | 1.2 | 2.8 | 54 | 2.9 | 54 | inactive |  |  | 4.9 | 20 | 0.79
